Bioassay records (PubChem BioAssay)
E coli WT exp: blocks growth of wild type E. coli BW25113. growth inhibition, % at 100 µM. 0.15% of 98,000 active. OD600 absorbance;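 active means growth inhibition above about 50% at one test dose, limit read from the data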;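 further: growth measured after 20 h incubation at 37 °C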
Jurkat viability: cytotoxic compounds reducing Jurkat cell viability | Jurkat E6.1 viability, ATP luminescence, 48 h | inhibition, % at 4 µM | 1.2% of 56,000 active | AID 463;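 active means inhibition above the mean inhibition of all tested compounds plus 3 SD, cut at about 28% in these data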
H69AR inhibit: blocks growth of human H69AR lung tumor cells. viability, % at 10 µM. AID 598. 6% of 85,000 active. H69AR lung tumor viability, ATP luminescence, 72 h; hits give low values;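 active means viability at or below 40%; inactive means viability above 40%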;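 further: multidrug resistant small cell line overexpressing MRP-1 efflux transporter; 100% = mean luminescence of untreated control wells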
tolC growth inh: E. coli tolC mutant growth inhibition | E. coli BW25113 tolC mutant growth, OD615 | growth inhibition, % at 10 µM (by protocol) | 2.2% of 65,000 active;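 active means growth inhibition at or above a cutoff equal to the mean over every tested compound plus 3 SD, cut at about 60% in these data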;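 further: growth measured after 20 h incubation at 37 °C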
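Test system: E. coli BW25113 ΔtolC::kan bacteria; incubation: 37 °C, 20 h exposure; medium: LB broth supplemented with 50 µg/mL kanamycin; read-out basis: percent growth inhibition; signal: A615 absorbance measurement; compound: 10 µM final, single dose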
HUVEC inhibit: human endothelial cell proliferation inhibition; viability, % at 10 µM (by protocol); 1.1% of 86,000 active; HUVEC proliferation, CellTiter-Glo luminescence, 72 h; hits give low values;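 active means viability at or below 30%; inactive means viability above 30%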;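 further: 100% = median luminescence of DMSO-only cell control wells on each plate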
Fibroblast inh: blocks proliferation of human lung fibroblasts; LL 47 human lung fibroblast viability, ATP luminescence; hits give low values; viability, % at 10 µM; 1.1% of 85,000 active; AID 719;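 active means viability at or below 50% in the single dose screen; inactive means viability above 50%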;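 further: compound exposure lasted 72 h before the ATP readout; 100% = median luminescence of untreated cell-only wells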
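Material: human LL 47 lung fibroblast cells; quantity: 1,150 cells/well; medium: IMEM plus 15% FBS; doses: 0.1% DMSO in all compound wells; timing: overnight attachment after seeding, then 72 h compound exposure at 37 °C; detection: CellTiter-Glo luminescence; measure: % viability of median cell-only signal; controls: cell-only wells, no compound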
* hit, by the source's call; · = no result given. In the library only some 6.4% were active in any assay of this set; here they are far more common.

SMILES | E coli WT exp | Jurkat viability | H69AR inhibit | tolC growth inh | HUVEC inhibit | Fibroblast inh
Cc1ccc(C)c(C(C)NC(=O)C2C3CCC(O3)C2C(=O)O)c1 (configuration not stated) | 1 | -1 | 23* | -13 | 29* | 105
COc1ccc(/C=C/C(=O)CC(O)(c2ccccc2)C(F)(F)F)cc1 (configuration not stated) | · | · | 38* | · | 62 | 88
Oc1c(CN2CCOCC2)cc(COCc2ccccc2)c2cccnc12 | · | 54* | · | 45 | · | ·
Cc1ccccc1-n1cnc2cc(NCc3cccs3)ccc21 | -5 | · | 20* | · | 77 | 69
c1ccc(Cn2nnc3c(Nc4ccc5c(c4)OCO5)nc(C4CC4)nc32)cc1 | -5 | 11 | · | 7 | · | ·
Cc1cccc(OCC(=O)Nc2cc(C)on2)c1 | · | · | 98 | · | 109 | 103
Cc1cc(=O)[nH]c2ccc(Cl)cc12 | 9 | · | 86 | · | 24* | 95
O=c1cc(-c2ccccc2)[nH]c2ccccc12 | 17 | 93* | 31* | 2 | 53 | 57
CC1CCCN(c2oc(-c3cccc4ccccc34)nc2C#N)C1 (configuration not stated) | -19 | -1 | 95 | -13 | 96 | 47*
CCOc1ccc(N(CC)S(=O)(=O)c2ccc3c(c2)n(C)c(=O)c(=O)n3C)cc1 | -10 | · | 76 | · | 108 | 94
CSc1nnc(NC(=O)c2cc3ccccc3oc2=O)s1 | -10 | -4 | 90 | -17 | 100 | 109
CCCCOc1ccc(C(=O)Nc2ccc(N3CCN(C)CC3)cc2)cc1 | 7 | 1 | 23* | 15 | 32 | 28*
CCC1=NNc2cccc3c(OC)ccc1c23 | -6 | · | 98 | · | 21* | 3.8*
COc1ccccc1C1SCCN1S(=O)(=O)c1cccc(C(F)(F)F)c1 (configuration not stated) | -18 | 6 | 74 | 63* | 97 | 87
CCOc1ccc2nc(NCCCO)[nH]c2c1 | · | · | 89 | · | 90 | 94
N#CCN1CCN(CC(=O)Nc2cccc3ccccc23)CC1 | -1 | · | 62 | · | 98 | 98
C/C(Cl)=C\Cn1c(N2CCCC2)nc2c1c(=O)[nH]c(=O)n2C | 22 | 3 | 70 | -3 | 96 | 92
CCN(C(=O)c1cnc(N2CCN(c3ncccn3)CC2)c2ccccc12)c1cccc(Cl)c1 | -11 | 17 | 20* | 22 | 51 | 76
CCc1ccc(-n2nc3ccc(NC(=O)c4ccc5c(c4)OCO5)cc3n2)cc1 | -11 | · | 20* | · | 76 | 91
CC(C)(C)c1ccc(OCC(=O)NCc2ccco2)c(Br)c1 | 3 | 14 | 81 | 100* | 77 | 100
Cc1ccc2c(c1)n([O-])c1c([n+]2=O)CCCC1 | 2 | · | · | · | · | ·
CCC(=O)NC(c1ccccc1OC)c1ccc2cccnc2c1O (configuration not stated) | · | · | 1.8* | · | 4.1* | 11*
O=C(CCN1CCN(Cc2ccccc2)CC1)Nc1ccc(OCc2ccccc2)cc1 | 0 | · | 29* | · | 8.7* | 87
CC(=O)c1c(C)[nH]c(C(=O)N2CCc3ccccc32)c1C | 3 | -3 | 80 | 1 | 94 | 99
Cc1ccc(CN(C(=O)c2cc(=O)c3cc(Cl)c(C)cc3o2)C2CCS(=O)(=O)C2)cc1 (configuration not stated) | 0 | · | 26* | · | 78 | 82
SMILES | E coli WT exp | Jurkat viability | H69AR inhibit | tolC growth inh | HUVEC inhibit | Fibroblast inh
COc1ccc(/C=N/NC(=O)C2c3ccccc3Oc3ccccc32)c(OC)c1 | -7 | · | · | · | · | ·
NC/C(=N\O)c1ccc(Cl)cc1Cl | 13 | -1 | 108 | -6 | 98 | 97
COc1ccccc1N1CCN(c2nc(-c3ccccc3)cc(C(F)(F)F)n2)CC1 | -3 | · | 93 | 7 | 116 | 104
COc1cc2c(cc1NC(=O)CSc1nnnn1-c1ccccc1)oc1ccccc12 | -9 | 2 | 19* | -11 | 57 | 76
O=C(COc1nc2ccccc2nc1N1CCOCC1)N1CCc2ccccc21 | -8 | -2 | 36* | -6 | 76 | 40*
CCCCn1c(NC(=O)c2ccccc2Cl)c(C#N)c2nc3ccccc3nc21 | -6 | 22 | 20* | 99* | 55 | 94
Cc1cc(NC(=O)c2ccc(S(=O)(=O)N3CCOCC3)cc2)nc2c1c(=O)oc1ccccc12 | -12 | · | · | 16 | · | ·
O=S(=O)(c1ccccc1F)N(Cc1ccco1)Cc1nnc(-c2ccccc2Br)o1 | -27 | 14 | 98 | 40 | 93 | 97
c1ccc(CCN2CCN(c3ncnc4c3cnn4-c3ccccc3)CC2)cc1 | -23 | 2 | 34* | 66* | 60 | 98
CCCCCn1c(CN2CCN(c3cc(Cl)ccc3C)CC2)nc2c1c(=O)[nH]c(=O)n2C | 3 | 5 | 3.5* | 2 | 28* | 87
CN(Cc1ccccc1)Cc1nc2c([nH]1)c(=O)n(C)c(=O)n2C | -5 | · | 92 | -5 | 99 | 98
COC(=O)c1cc(=O)n(CCc2ccc(OC)c(OC)c2)c(=Nc2ccc(F)c(Cl)c2)s1 | -7 | · | 1.1* | · | 7.5* | 10*
COc1ccc(CONS(=O)(=O)c2ccc(NC(C)=O)cc2)cc1Cl | 7 | · | · | · | · | ·
CCOC(=O)C1CCN(Cc2cnc(Oc3ccc(N)cc3)s2)CC1 | 11 | · | · | · | · | ·
Cn1cnnc1SCC(=O)c1cc2ccccc2oc1=O | -7 | 3 | 76 | -10 | 88 | 89
C=CCn1c(C)cc(C(=O)CSc2nnc(NCc3ccccc3)s2)c1C | -21 | 4 | 25* | 42 | 58 | 53
CCN(Cc1ccccc1)S(=O)(=O)c1ccc(C(=O)Nc2nnc(-c3ccccc3OC)o2)cc1 | -3 | 2 | 51 | 98* | 65 | 78
Cc1nc2c(c(=O)n1CC1CCCO1)c1nc3ccccc3nc1n2Cc1ccc2c(c1)OCO2 (configuration not stated) | · | · | 40* | 9 | 53 | 81
CCOc1ccccc1NC(=O)c1ccccc1-c1nc(-c2ccccc2OC)no1 | -9 | -1 | 68 | 4 | 74 | 100
CCCOc1ccc(C(C)=O)cc1CSc1nc(O)cc(=O)[nH]1 | 5 | · | 86 | · | 84 | 104
O=C(NCCO)C1(c2ccc(Cl)cc2)CCCC1 | -4 | · | · | · | · | ·
Cc1cc(NS(=O)(=O)c2ccc(NC(=O)c3ccoc3C)cc2)nc(C)n1 | 3 | -9 | 80 | 7 | 88 | 103
O=C1C=C(O)CC(c2ccco2)C1 (configuration not stated) | -1 | · | 93 | 0 | 90 | 98
Cc1cc(NC(=O)c2ccccc2F)n(-c2nc3ccccc3[nH]2)n1 | -8 | 4 | 41 | 16 | 92 | 70
COc1ccc(N(C)C2=NS(=O)(=O)c3ccccc32)cc1 | 10 | · | 17* | · | 59 | 66
CCOC(=O)CSC1=C(C#N)C(c2ccc3c(c2)OCO3)CC(=O)N1 (configuration not stated) | 5 | · | 23* | -6 | 69 | 79
O=C(c1ccco1)N(CC1CCCO1)c1nc(-c2ccccc2)cs1 (configuration not stated) | -11 | 14 | 44 | 44 | 90 | 89
CCOC(=O)CN(C(=O)CSc1nnc2c(n1)[nH]c1ccc(F)cc12)c1ccccc1 | 1 | · | 63 | · | 74 | 87
O=C(CCSc1nc(-c2ccco2)cc(C(F)(F)F)n1)N1CCCc2ccccc21 | -17 | 7 | 74 | 77* | 75 | 90
